Laboratory results published in ChEMBL document CHEMBL1143580 (J Med Chem, 2005).

What was measured:
[1] = Inhibitory constant for [3H]YM-09151-2 binding to Dopamine receptor D2-like in porcine striatal membranes; format: cell membranes, Sus scrofa, Striatum, Membrane
Rattus norvegicus [2] = species: Rattus norvegicus; assay: Amount of cGMP level in rat neostriatal membranes after incubation at 10 uM; format: functional
How it was run: (§1)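 Rat striatal membranes in 0.1 M phosphate buffer pH 7.0 with MgCl2 and 2.25 mM IBMX at 37 °C; reaction started with 54 µM GTP, 60 min at 37 °C; compounds at 0.1, 1.0, 10 µM. Stopped with HCl, boiled 5 min, centrifuged, filtered; cGMP measured by reverse-phase HPLC at 254 nm against standards, confirmed by cGMP EIA; mean ± SEM of triplicates.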

Rattus norvegicus [3] = species: Rattus norvegicus; assay: Amount of cGMP level in rat neostriatal membranes after incubation at 0.1 uM; format: functional; how it was run: as §1
Rattus norvegicus [4] = species: Rattus norvegicus; assay: Amount of cGMP level in rat neostriatal membranes after incubation at 1.0 uM; format: functional; how it was run: as §1
Rattus norvegicus [5] = species: Rattus norvegicus; assay: Amount of cGMP in rat neostriatal membranes after incubation at 10 uM; format: functional; how it was run: as §1
Rattus norvegicus [6] = species: Rattus norvegicus; assay: Amount of cGMP in rat neostriatal membranes after incubation at 0.1 uM; format: functional; how it was run: as §1
Rattus norvegicus [7] = species: Rattus norvegicus; assay: Amount of cGMP in rat neostriatal membranes after incubation at 1.0 uM; format: functional; how it was run: as §1
Rattus norvegicus [8] = species: Rattus norvegicus; assay: Amount of cAMP level in rat neostriatal membranes after incubation at 1 uM; format: functional
How it was run: (§2)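 Rat striatal membranes; adenylyl cyclase reaction in 0.1 M Tris-HCl pH 8.3, 10 mM MgCl2, 0.1 M KCl, 37 °C, 60 min; compounds at 1, 10, 100 µM. Stopped with HCl (final 0.01 M) plus 5 min boiling, centrifuged, filtered. cAMP quantified by reverse-phase HPLC at 254 nm against standards, confirmed by cAMP EIA; pmol/mg protein, mean ± SEM of triplicates.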

Rattus norvegicus [9] = species: Rattus norvegicus; assay: Amount of cAMP level in rat neostriatal membranes after incubation at 10 uM; format: functional; how it was run: as §2
Rattus norvegicus [10] = species: Rattus norvegicus; assay: Amount of cAMP level in rat neostriatal membranes after incubation at 100 uM; format: functional; how it was run: as §2
[11] = Inhibitory constant for [3H]YM-09151-2 binding to Dopamine receptor D2-like in porcine striatal membranes; NA= not active until 1e-5M; format: cell membranes, Sus scrofa
Rattus norvegicus [12] = species: Rattus norvegicus; assay: Decrease of basal cAMP concentration mediated by striatal adenylyl cyclase activity in rat neostriatal membrane at 100 uM; format: functional; how it was run: as §2
[13] = target: Adenylate cyclase type 2 (Rattus norvegicus) (UniProt P26769); assay: Inhibition of basal striatal adenylyl cyclase activity in rat neostriatal membrane at 100 uM; format: functional, cell membranes
Chain of Adenylate cyclase type 2 (Rattus norvegicus) (P26769 whole entry): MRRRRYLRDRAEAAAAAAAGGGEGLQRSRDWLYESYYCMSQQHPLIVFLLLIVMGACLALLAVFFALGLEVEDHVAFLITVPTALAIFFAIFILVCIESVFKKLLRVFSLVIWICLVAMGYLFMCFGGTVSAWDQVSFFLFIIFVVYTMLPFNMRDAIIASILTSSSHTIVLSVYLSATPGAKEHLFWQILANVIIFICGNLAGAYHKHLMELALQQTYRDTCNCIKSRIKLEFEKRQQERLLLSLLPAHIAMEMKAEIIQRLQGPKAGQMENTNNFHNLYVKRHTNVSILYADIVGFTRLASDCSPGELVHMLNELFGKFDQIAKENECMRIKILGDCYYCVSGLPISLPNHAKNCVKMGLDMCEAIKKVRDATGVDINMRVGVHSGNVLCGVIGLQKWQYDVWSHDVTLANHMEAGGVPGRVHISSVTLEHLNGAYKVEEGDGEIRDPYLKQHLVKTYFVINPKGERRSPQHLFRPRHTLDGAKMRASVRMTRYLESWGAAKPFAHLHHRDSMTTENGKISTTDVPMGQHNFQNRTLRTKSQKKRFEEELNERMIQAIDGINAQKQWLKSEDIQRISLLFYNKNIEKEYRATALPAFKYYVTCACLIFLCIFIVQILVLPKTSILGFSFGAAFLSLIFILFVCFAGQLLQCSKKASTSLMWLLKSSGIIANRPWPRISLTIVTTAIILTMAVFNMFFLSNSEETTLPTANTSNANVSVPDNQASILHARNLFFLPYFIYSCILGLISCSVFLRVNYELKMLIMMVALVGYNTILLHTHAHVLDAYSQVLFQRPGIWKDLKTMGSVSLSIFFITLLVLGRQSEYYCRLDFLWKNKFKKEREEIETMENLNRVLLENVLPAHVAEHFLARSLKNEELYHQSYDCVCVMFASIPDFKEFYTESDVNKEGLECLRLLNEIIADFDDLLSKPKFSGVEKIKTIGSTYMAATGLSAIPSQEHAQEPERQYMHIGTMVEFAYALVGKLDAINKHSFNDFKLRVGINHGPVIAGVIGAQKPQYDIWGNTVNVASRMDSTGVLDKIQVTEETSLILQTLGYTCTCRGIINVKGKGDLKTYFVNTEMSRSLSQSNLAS
How it was run: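 Rat striatal membranes incubated 60 min at 37 °C in 0.1 M Tris-HCl pH 8.3, 10 mM MgCl2, 0.1 M KCl. Reaction stopped with HCl (0.01 M final) and 5 min boiling. Filtered supernatant analysed for cAMP by reverse-phase HPLC at 254 nm against standards, confirmed by cAMP EIA. Tested at 1, 10 and 100 µM. Triplicates reported as mean ± SEM.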

[14] = Inhibitory constant for Dopamine receptor D1-like
[15] = Inhibitory constant for Dopamine receptor D2-like

Ki [1]	SMILES	cGMP content (pmol/mg protein) (Rattus norvegicus [2])	cGMP content (pmol/mg protein) (Rattus norvegicus [3])	cGMP content (pmol/mg protein) (Rattus norvegicus [4])	also measured
640 nM	C=CCN(C)[C@@H]1Cc2cc(F)c(OC)cc2[C@H]1c1ccccc1	–	–	–	–
1900 nM	COc1cc2c(cc1F)C[C@@H](N(C)C)[C@@H]2c1ccccc1	–	–	–	–
4500 nM	CN(C)[C@@H]1Cc2cc(F)c(O)cc2[C@H]1c1ccccc1	–	–	–	–
17000 nM	COc1cc2c(cc1F)C[C@@H](N)[C@@H]2c1ccccc1	–	–	–	–
12000 nM	CCCN(CCC)[C@@H]1Cc2cc(O)c(F)cc2[C@H]1c1ccccc1	–	–	–	–
650 nM	CCCN(C)[C@@H]1Cc2cc(F)c(O)cc2[C@H]1c1ccccc1	1.78	10.9	5.79	cAMP content (pmol/mg protein) (Rattus norvegicus [8]): 103; cAMP content (pmol/mg protein) (Rattus norvegicus [9]): 93; cAMP content (pmol/mg protein) (Rattus norvegicus [10]): 74.4; Decrease (Rattus norvegicus [12]): 30%
5100 nM	CN[C@@H]1Cc2cc(F)c(O)cc2[C@H]1c1ccccc1	–	–	–	–
4300 nM	COc1cc2c(cc1F)[C@@H](c1ccccc1)[C@H](N(C)C)C2	–	–	–	–
170 nM	CCCN(CCC)[C@@H]1Cc2cc(F)c(OC)cc2[C@H]1c1ccccc1	5.79	10.6	6.97	–
640 nM	C=CCN(C)[C@@H]1Cc2cc(O)c(F)cc2[C@H]1c1ccccc1	–	–	–	–
920 nM	CCCN(CCC)[C@@H]1Cc2cc(F)c(O)cc2[C@H]1c1ccccc1	4.37	11.6	7.32	–
15000 nM	N[C@@H]1Cc2cc(O)c(F)cc2[C@H]1c1ccccc1	–	–	–	–
3100 nM	CN[C@@H]1Cc2cc(OC)c(F)cc2[C@H]1c1ccccc1	–	–	–	–
480 nM	CCCN(C)[C@@H]1Cc2cc(F)c(OC)cc2[C@H]1c1ccccc1	3.9	10.4	6.86	–

Continued, molecule first:

SMILES	Ki [1]	cGMP content (pmol/mg protein) (Rattus norvegicus [2])	cGMP content (pmol/mg protein) (Rattus norvegicus [3])	cGMP content (pmol/mg protein) (Rattus norvegicus [4])	also measured
CCCN(C)[C@@H]1Cc2cc(O)c(F)cc2[C@H]1c1ccccc1	240 nM	5.56	11.5	7.45	–
CN1CCc2cc(Cl)c(O)cc2[C@@H](c2ccccc2)C1	–	–	–	–	cGMP content (pmol/mg protein) (Rattus norvegicus [5]): 6.15; cGMP content (pmol/mg protein) (Rattus norvegicus [6]): 11.5; cGMP content (pmol/mg protein) (Rattus norvegicus [7]): 6.62
NCCc1ccc(O)c(O)c1	–	4.02	11.7	6.15	cAMP content (pmol/mg protein) (Rattus norvegicus [8]): 95.1; cAMP content (pmol/mg protein) (Rattus norvegicus [9]): 89.8; cAMP content (pmol/mg protein) (Rattus norvegicus [10]): 85.6
CCCN(C)[C@@H]1Cc2cc(OC)c(F)cc2[C@H]1c1ccccc1	270 nM	3.78	11.2	4.96	cAMP content (pmol/mg protein) (Rattus norvegicus [8]): 105; cAMP content (pmol/mg protein) (Rattus norvegicus [9]): 103; cAMP content (pmol/mg protein) (Rattus norvegicus [10]): 84.6
Br.CN(C)[C@@H]1Cc2cc(O)c(F)cc2[C@H]1c1ccccc1	–	–	–	–	Ki [11]: Not Active
CCCN(CCc1ccccc1)CCc1cccc(O)c1	–	3.78	10.4	7.45	cAMP content (pmol/mg protein) (Rattus norvegicus [8]): 104; cAMP content (pmol/mg protein) (Rattus norvegicus [9]): 93.1; cAMP content (pmol/mg protein) (Rattus norvegicus [10]): 79.3; inhibition [13]: 25%
CN[C@@H]1Cc2cc(O)c(F)cc2[C@H]1c1ccccc1	4300 nM	–	–	–	–
CN1CCc2cc(F)c(O)cc2C1C1(c2ccccc2Cl)CC1 (stereo not drawn)	–	–	–	–	Ki [14]: 0.18 nM; Ki [15]: 450 nM
CCN1CCCC1CNC(=O)c1cc(S(N)(=O)=O)ccc1OC (stereo not drawn)	–	17.7	12.5	17.3	–
C=CCN(C)[C@@H]1Cc2cc(OC)c(F)cc2[C@H]1c1ccccc1	310 nM	–	–	–	–
CCCN(CCC)[C@@H]1Cc2cc(OC)c(F)cc2[C@H]1c1ccccc1	550 nM	–	–	–	–
Oc1cc2c(cc1O)C(c1ccccc1)CNCC2 (stereo not drawn)	–	18.2	12.4	17.4	–
N[C@@H]1Cc2cc(F)c(O)cc2[C@H]1c1ccccc1	19000 nM	–	–	–	–
CN[C@@H]1Cc2cc(F)c(OC)cc2[C@H]1c1ccccc1	2600 nM	–	–	–	–
COc1cc2c(cc1F)[C@@H](c1ccccc1)[C@H](N)C2	12000 nM	–	–	–	–
C=CCN(C)[C@@H]1Cc2cc(F)c(O)cc2[C@H]1c1ccccc1	960 nM	–	–	–	–
